Measured values collected from several papers.
Lines come from different studies, so protocols differ.
Read-out: cell growth or viability

| Structure (SMILES) | cell line | technique | tested at | time | quantity | value |
| --- | --- | --- | --- | --- | --- | --- |
| COc1ccc(NC(=O)c2c(Nc3ccccc3)sc(C#N)c2NC(=O)CNc2ccc(OC)c(OC)c2)cc1 | HepG2 | SRB | 1 µM | 48 h | viability | 83.7% |
| CCCCCCCCCCCCNC(=S)NCCCC[C@H](NS(C)(=O)=O)C(=O)N[C@H](C)C(=O)N[C@@H](CCCNC(=N)N)C(=O)N1CCOCC1 | HEK-293T | MTT | – | 72 h | EC50 | > 100 µM |
| COc1ccc(NC(=O)c2c(Nc3ccccc3)sc(C#N)c2NC(=O)CNc2ccc(C)cc2)cc1 | HepG2 | SRB | 10 nM | 48 h | viability | 88.3% |
| CCOC(=O)c1sc(NCc2ncccn2)nc1-c1ccccn1 | Huh-7 | – | – | – | CC50 | > 40 µM |
| COc1ccc(NC(=O)c2c(Nc3ccccc3)sc(C#N)c2NC(=O)CNc2ccccc2Cl)cc1 | HepG2 | SRB | 10 nM | 48 h | viability | 88.3% |
| Cc1cc(Nc2ccc(C(=O)N/N=C/c3ccccc3)cc2)c2cccc(O)c2n1 | Huh-7 | MTT | 20 µM | – | inhibition | 32.3% |
| c1ccc(-c2csc(NCc3ncccn3)n2)nc1 | Huh-7 | – | – | – | CC50 | > 40 µM |
| Cc1ccc(/C=N/NC(=O)c2ccc(Nc3cc(C)nc4c(O)cccc34)cc2)cc1 | Huh-7 | MTT | 20 µM | – | inhibition | 62.5% |
| COc1cc(Nc2nccc(-c3cnn4nc(OC)ccc34)n2)cc(C(F)(F)F)c1 | HEC-1B | ATP luminescence | – | – | IC50 | > 3 µM |
| Cc1cc(Nc2ccc(C(=O)N/N=C/c3ccc(C)s3)cc2)c2cccc(O)c2n1 | Huh-7 | MTT | 20 µM | – | inhibition | 43.3% |
| CCOC(=O)c1ccc(-n2c(C)cc(C)c(C#N)c2=O)cc1 | HepG2 | MTT | 50 µM | 24 h | viability | 51.2% |
| COc1cc([C@@H]2c3cc4c(cc3[C@@H](O[C@@H]3O[C@@H]5CO[C@@H](C)O[C@H]5[C@H](O)[C@H]3O)[C@H]3COC(=O)[C@H]23)OCO4)cc(OC)c1O | CCD-18Co | MTS | – | 72 h | IC50 | 40.3 µM |
| COc1ccc(/C=N/NC(=O)c2ccc(Nc3cc(C)nc4c(O)cccc34)cc2)cc1O | Huh-7 | MTT | 20 µM | – | inhibition | 30.2% |
| COc1ccc(NC(=O)c2c(Nc3ccccc3)sc(C(=O)NN=Cc3ccc(C)cc3)c2NC(C)=O)cc1 | HepG2 | SRB | 1 nM | 48 h | viability | 100% |
| Cc1cc(Nc2ccc(C(=O)N/N=C/C3CCCCC3)cc2)c2cccc(O)c2n1 | Huh-7 | MTT | 20 µM | – | inhibition | 41.1% |
| COc1ccc(NC(=O)c2c(Nc3ccccc3)sc(C(=O)NN=Cc3cc(OC)c(OC)c(OC)c3)c2NC(C)=O)cc1 | HepG2 | SRB | 10 nM | 48 h | viability | 89.2% |

| Structure (SMILES) | cell line | technique | tested at | time | quantity | value |
| --- | --- | --- | --- | --- | --- | --- |
| C=CC(=O)Nc1cccc(Nc2nc(Nc3ccc(OCCOC)cc3)ncc2F)c1 | Ramos | – | – | 48 h | GI50 | 9.2 µM |
| CCOC(=O)c1ccc(-n2c(C)cc(/C=C/c3ccc(OCC)cc3)c(C#N)c2=O)cc1 | HepG2 | MTT | 3.125 µM | 24 h | viability | 100% |
| COc1ccc(NC(=O)c2c(Nc3ccccc3)sc(C(=O)NN=Cc3ccc(OC)c(O)c3)c2NC(C)=O)cc1 | HepG2 | SRB | 0.1 µM | 48 h | viability | 63.7% |
| Cc1cc(Nc2ccc(C(=O)N/N=C/c3cccs3)cc2)c2cccc(O)c2n1 | Huh-7 | MTT | 20 µM | – | inhibition | 42.1% |
| CCOC(=O)c1ccc(-n2c(C)cc(/C=C/c3ccc(OC)cc3)c(C#N)c2=O)cc1 | HepG2 | MTT | 25 µM | 24 h | viability | 72.6% |
| Cc1cccc(/C=N/NC(=O)c2ccc(Nc3cc(C)nc4c(O)cccc34)cc2)n1 | Huh-7 | MTT | 20 µM | – | inhibition | 53.1% |
| COc1ccc(NC(=O)c2c(Nc3ccccc3)sc(C(=O)NN=Cc3ccccc3)c2NC(C)=O)cc1 | HepG2 | SRB | 10 µM | 48 h | viability | 65.3% |
| COc1cc2c(Nc3ccc(Br)cc3F)ncnc2cc1OCC1CCN(C)CC1 | NCI-H292 | ATP luminescence | – | 72 h | GI50 | 1.14 µM |
| CC(C)C[C@H](NC(=O)[C@H](Cc1ccccc1)NC(=O)c1cnccn1)B(O)O | HEC-1B | ATP luminescence | – | – | IC50 | 0.0096 µM |
| C=CC(=O)Nc1cc(-n2c(=O)ccc3cnc4ccc(-c5ccc(NS(C)(=O)=O)cc5)cc4c32)ccc1C | Ramos | – | – | 48 h | GI50 | 1.8 µM |
| CCOC(=O)c1ccc(-n2c(-c3ccc(C)cc3)cc(-c3ccc(O)cc3)c(C#N)c2=O)cc1 | HepG2 | MTT | 25 µM | 24 h | viability | 33.1% |
| CCCCCCCCCCCCNC(=O)NCCCC[C@H](NS(C)(=O)=O)C(=O)N[C@H](C)C(=O)N[C@@H](CCCNC(=N)N)C(N)=O | HEK-293T | MTT | – | 72 h | EC50 | 28.6 to 38 µM |
| CNC(=O)c1cc(Oc2ccc(NC(=O)Nc3ccc(Cl)c(C(F)(F)F)c3)cc2)ccn1 | HepG2 | SRB | 100 µM | 48 h | viability | 40.3% |
| CCOC(=O)c1ccc(NC(=O)C2=C3C(=Nc4ccccc43)NC2=O)cc1 | HepG2 | MTT | 12.5 µM | 24 h | viability | 68.1% |
| C[C@@H](NC(=O)[C@H](CCCCNC(=O)C(F)(F)F)NS(C)(=O)=O)C(=O)N[C@@H](CCCNC(=N)N)C(N)=O | HEK-293T | MTT | – | 72 h | EC50 | 3.68 to 46.1 µM |
